Active and inactive are the calls of the source. The rule behind the calls is not given here.
Assays:
[1] = Inhibition of tubulin polymerization in presence of microtubule-associated proteins at 60 uM
In short: (§1)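 Tubulin containing MAPs in PME buffer (100 mM PIPES pH 6.9, 2 mM EGTA, 1 mM MgSO4) with GTP and drug in DMSO, tubulin added last; 37 °C, absorbance change at 351 nm over 10 min. Drug concentration varied across runs for delta absorbance versus concentration curves; colchicine standard curves made for each tubulin batch.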

[2] = Cytotoxicity against human H520 cells at 10 uM after 72 hrs by Cell Titer 96 Aqueous Non-Radioactive assay; assay type: functional; settings: NCI-H520, 72 h, read-out: Inhibition
In short: (§2)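 MCF7, NCI-H520 or PC-3 cells (RPMI-1640, 10% FBS) plated 1 × 10^4/well, 24 h at 37 °C, exposed 72 h to drug at 10 or 100 μM in DMSO or EtOH vehicle (controls usually 0.2%). Survival by MTS/PMS formazan absorbance at 490 nm, plate blank subtracted, as percent of vehicle wells; quadruplicate; etoposide or m-AMSA positive controls.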

[3] = Cytotoxicity against human H520 cells at 100 uM after 72 hrs by Cell Titer 96 Aqueous Non-Radioactive assay; assay type: functional; settings: NCI-H520, 72 h, read-out: Inhibition; in short: as §2
[4] = tested on: MCF7; test: Cytotoxicity against human MCF7 cells at 10 uM after 72 hrs by Cell Titer 96 Aqueous Non-Radioactive assay; assay type: functional; settings: MCF7, 72 h, read-out: Inhibition; in short: as §2
[5] = tested on: MCF7; test: Cytotoxicity against human MCF7 cells at 100 uM after 72 hrs by Cell Titer 96 Aqueous Non-Radioactive assay; assay type: functional; settings: MCF7, 72 h, read-out: Inhibition; in short: as §2
[6] = tested on: PC-3; test: Cytotoxicity against human PC3 cells at 10 uM after 72 hrs by Cell Titer 96 Aqueous Non-Radioactive assay; assay type: functional; settings: PC-3, 72 h, read-out: Inhibition; in short: as §2
[7] = tested on: PC-3; test: Cytotoxicity against human PC3 cells at 100 uM after 72 hrs by Cell Titer 96 Aqueous Non-Radioactive assay; assay type: functional; settings: PC-3, 72 h, read-out: Inhibition; in short: as §2
[8] = Cytotoxicity against human H520 cells after 72 hrs by Cell Titer 96 Aqueous Non-Radioactive assay; assay type: functional; settings: NCI-H520, 72 h
In short: (§3)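 MCF7, NCI-H520 and PC-3 cells in RPMI-1640 + 10% FBS, 2 mM L-glutamine, 0.1 mM non-essential amino acids; 1 × 10^4 cells/well, 24 h at 37 °C, then drug in DMSO or EtOH (<1%) for 72 h. Cells under 50% survival at 100 μM retested over further concentrations for GI50. MTS/PMS read at 490 nm, blank subtracted, versus vehicle wells; quadruplicate or more.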

[9] = tested on: CCRF-CEM; test: Cytotoxicity against human CCRF-CEM cells; assay type: functional
[10] = Cytotoxicity against human HL60 (TB) cells; assay type: functional; settings: HL-60
[11] = tested on: K562; test: Cytotoxicity against human K562 cells; assay type: functional
[12] = tested on: MOLT-4; test: Cytotoxicity against human MOLT4 cells; assay type: functional
[13] = tested on: RPMI-8226; test: Cytotoxicity against human RPMI8226 cells; assay type: functional
[14] = tested on: SR; test: Cytotoxicity against human SR cells; assay type: functional
[15] = tested on: HOP-92; test: Cytotoxicity against human HOP92 cells; assay type: functional
[16] = tested on: EKVX; test: Cytotoxicity against human EKVX cells; assay type: functional
[17] = tested on: COLO 205; test: Cytotoxicity against human COLO205 cells; assay type: functional
[18] = tested on: HT-29; test: Cytotoxicity against human HT29 cells; assay type: functional
[19] = tested on: OVCAR-3; test: Cytotoxicity against human OVCAR-3 cells; assay type: functional
[20] = tested on: IGROV-1; test: Cytotoxicity against human IGROV1 cells; assay type: functional
[21] = tested on: DU-145; test: Cytotoxicity against human DU145 cells; assay type: functional
[22] = tested on: LOX IMVI; test: Cytotoxicity against human LOX IMVI cells; assay type: functional
[23] = Cytotoxicity against human […]; assay type: functional
[24] = tested on: BT-549; test: Cytotoxicity against human BT549 cells; assay type: functional
[25] = tested on: UO-31; test: Cytotoxicity against human UO31 cells; assay type: functional
[26] = tested on: MCF7; test: Cytotoxicity against human MCF7 cells after 72 hrs by Cell Titer 96 Aqueous Non-Radioactive assay; assay type: functional; settings: MCF7, 72 h; in short: as §3
[27] = tested on: PC-3; test: Cytotoxicity against human PC3 cells after 72 hrs by Cell Titer 96 Aqueous Non-Radioactive assay; assay type: functional; settings: PC-3, 72 h; in short: as §3
[28] = Inhibition of tubulin polymerization in presence of microtubule-associated proteins; in short: as §1
[29] = molecular target: DNA topoisomerase 2-alpha (Homo sapiens) (UniProt P11388); test: Inhibition of topoisomerase 2 assessed as relaxation of supercoiled DNA at 100 uM
[30] = Cell cycle arrest in mouse tsFT210 cells assessed as accumulation at G1 phase at 100 uM after 18 hrs by flow cytometry; assay type: functional, cell-based
In short: (§4)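 Synchronous-culture assay: tsFT210 cells seeded at 1x10^5 cells/mL, preincubated 1 h at 32 °C, then incubated with compound 18 h at 32 °C; morphology checked by microscopy; DNA content by flow cytometry after staining with 50 μg/mL propidium iodide, 0.1% sodium citrate, 0.2% NP-40; nuclei/chromosomes stained with Hoechst 33258 after KCl swelling and Carnoy fixation.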

[31] = Cell cycle arrest in mouse tsFT210 cells assessed as accumulation at G2/M phase at 100 uM after 18 hrs by flow cytometry; assay type: functional, cell-based; in short: as §4
[32] = Antiproliferative activity against mouse tsFT210 cells after 48 hrs by WST-8 assay; assay type: functional, cell-based; settings: tsFT210, 48 h
In short: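 tsFT210 cells (temperature-sensitive cdc2 mutant from mouse mammary carcinoma FM3A), kept in RPMI 1640 with 10% fetal calf serum at 32 °C; exponentially growing cells exposed to compound at 32 °C for 48 h, then WST-8 added for 4 h at 37 °C; absorbance at 450 nm read to estimate cell number; IC50 reported.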

Sequence of DNA topoisomerase 2-alpha (Homo sapiens) (P11388 whole entry): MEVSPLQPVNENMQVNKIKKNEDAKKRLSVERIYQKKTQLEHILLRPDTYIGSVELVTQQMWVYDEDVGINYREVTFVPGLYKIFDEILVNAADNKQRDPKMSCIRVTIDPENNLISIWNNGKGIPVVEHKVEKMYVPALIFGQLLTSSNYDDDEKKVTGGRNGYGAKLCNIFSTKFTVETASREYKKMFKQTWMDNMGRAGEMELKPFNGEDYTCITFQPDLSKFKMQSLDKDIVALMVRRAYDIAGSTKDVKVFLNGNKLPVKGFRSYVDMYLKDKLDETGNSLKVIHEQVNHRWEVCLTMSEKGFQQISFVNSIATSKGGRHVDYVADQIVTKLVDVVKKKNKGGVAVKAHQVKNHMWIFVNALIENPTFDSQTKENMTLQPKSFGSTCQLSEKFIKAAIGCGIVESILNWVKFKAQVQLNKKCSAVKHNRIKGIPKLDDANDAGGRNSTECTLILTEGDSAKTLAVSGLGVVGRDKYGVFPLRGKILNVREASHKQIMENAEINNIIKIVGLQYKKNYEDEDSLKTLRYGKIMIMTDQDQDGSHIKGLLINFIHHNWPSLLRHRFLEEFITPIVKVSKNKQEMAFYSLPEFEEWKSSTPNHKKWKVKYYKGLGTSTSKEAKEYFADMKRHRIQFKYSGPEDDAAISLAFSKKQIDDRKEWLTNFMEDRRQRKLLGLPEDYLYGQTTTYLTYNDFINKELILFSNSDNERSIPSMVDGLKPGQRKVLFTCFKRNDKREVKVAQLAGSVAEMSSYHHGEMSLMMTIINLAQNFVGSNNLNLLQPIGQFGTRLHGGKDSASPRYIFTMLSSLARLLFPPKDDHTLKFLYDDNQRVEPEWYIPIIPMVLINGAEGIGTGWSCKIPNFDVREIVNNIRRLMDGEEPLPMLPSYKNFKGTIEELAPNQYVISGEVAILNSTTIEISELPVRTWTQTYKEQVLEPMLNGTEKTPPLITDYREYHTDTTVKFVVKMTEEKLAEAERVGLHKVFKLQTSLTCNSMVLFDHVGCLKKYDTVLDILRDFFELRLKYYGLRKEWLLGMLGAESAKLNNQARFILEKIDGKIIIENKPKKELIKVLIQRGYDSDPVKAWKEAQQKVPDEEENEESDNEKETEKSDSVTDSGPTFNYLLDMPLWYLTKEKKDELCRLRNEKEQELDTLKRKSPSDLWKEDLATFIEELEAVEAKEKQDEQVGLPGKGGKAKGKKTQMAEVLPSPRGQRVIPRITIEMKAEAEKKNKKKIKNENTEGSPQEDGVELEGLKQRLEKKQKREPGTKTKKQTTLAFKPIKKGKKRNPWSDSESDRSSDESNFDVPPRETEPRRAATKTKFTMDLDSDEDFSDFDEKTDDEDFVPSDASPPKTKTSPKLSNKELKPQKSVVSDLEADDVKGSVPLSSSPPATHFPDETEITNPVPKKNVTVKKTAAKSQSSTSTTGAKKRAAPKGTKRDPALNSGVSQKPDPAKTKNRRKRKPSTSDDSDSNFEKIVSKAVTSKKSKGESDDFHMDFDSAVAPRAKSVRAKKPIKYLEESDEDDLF

| Compound | percent cell survival relative to vehicle at 10 µM [2] | cell survival (% of vehicle control) at 100 µM [3] | cell survival (% of vehicle control) at 10 µM [4] | cell survival (% of vehicle control) at 100 µM [5] | percent cell survival relative to vehicle control at 10 µM [6] | percent cell survival at 100 µM [7] | GI50 [9] | GI50 [10] | GI50 [11] | GI50 [12] | GI50 [13] | GI50 [14] | GI50 [16] | GI50 [17] | GI50 [19] | GI50 [20] | GI50 [21] | GI50 [22] | GI50 [23] | GI50 [24] | other results |
| --- | --- | --- | --- | --- | --- | --- | --- | --- | --- | --- | --- | --- | --- | --- | --- | --- | --- | --- | --- | --- | --- |
| CC(C)=CCc1[nH]c2ccccc2c1C[C@@H]1NC(=O)[C@H]2CCCN2C1=O | 88.3% | 0.1% | 73.6% | 0% | 59.3% | 0.2% | 3.22 µM | 22.4 µM | 20.1 µM | 5.96 µM | 5.54 µM | 9.46 µM | 6.9 µM | 17.7 µM | 9.69 µM | 11.5 µM | 14 µM | 9.23 µM | 14.9 µM | 13.2 µM | inhibition [1]: < 2%; GI50 [8]: 11.9 µM; GI50 [15]: 1.7 µM; GI50 [18]: 5.25 µM; GI50 [25]: 14.7 µM |
| CC(C)=CCc1[nH]c2ccccc2c1C[C@H]1NC(=O)[C@@H]2CCCN2C1=O | > 100% | 76.5% | > 100% | > 100% | 97.3% | 68.5% | 22.2 µM | 55.7 µM | 31.8 µM | 34.9 µM | 18.6 µM | 25.4 µM | 20.7 µM | 39.3 µM | 28.7 µM | 32.3 µM | 59.5 µM | 17.8 µM | 49.6 µM | 26.9 µM | inhibition [1]: < 2%; GI50 [26]: 25.9 µM; GI50 [27]: 24.8 µM; GI50 [15]: 2.94 µM; GI50 [25]: 45.7 µM |
| CC(C)=CCc1[nH]c2ccccc2c1C[C@@H]1NC(=O)[C@@H]2CCCN2C1=O [TRYPROSTATIN B] | 77.6% | 60.5% | 88.2% | 66.7% | 95.5% | 68.9% | > 100 µM | > 100 µM | 56.1 µM | > 100 µM | > 100 µM | 50.6 µM | > 100 µM | > 100 µM | > 100 µM | > 100 µM | > 100 µM | > 100 µM | > 100 µM | 58.2 µM | IC50 [28]: > 700 µM; GI50 [26]: > 100 µM; GI50 [27]: > 100 µM; GI50 [15]: 43.1 µM; GI50 [25]: > 100 µM |
| COc1ccc2c(C[C@H]3NC(=O)[C@H]4CCCN4C3=O)c(CC=C(C)C)[nH]c2c1 | 81.7% | 75.2% | > 100% | > 100% | > 100% | 83.7% | > 25 µM | > 25 µM | > 25 µM | > 25 µM | > 25 µM | > 25 µM | > 25 µM | > 25 µM | > 25 µM | > 25 µM | > 25 µM | > 25 µM | > 25 µM | > 25 µM | Activity [29]: inactive; IC50 [28]: > 700 µM; GI50 [26]: > 25 µM; GI50 [27]: > 25 µM; GI50 [15]: 23.1 µM; GI50 [25]: > 25 µM |
| CC(C)=CCc1[nH]c2cc(N=C=S)ccc2c1C[C@@H]1NC(=O)[C@@H]2CCCN2C1=O |  |  |  |  |  |  |  |  |  |  |  |  |  |  |  |  |  |  |  |  | Activity [30]: Active; Activity [31]: Active; IC50 [32]: 50 µM |
| CC(C)=CCc1[nH]c2ccccc2c1C[C@H]1NC(=O)[C@H]2CCCN2C1=O | > 100% | 99.8% | > 100% | > 100% | 95.8% | 78.9% | 25.1 µM | 29 µM | 25.8 µM | 21 µM | 12.9 µM | 12.1 µM | 39.4 µM | 21.2 µM | 38.2 µM | 16 µM | > 50 µM | > 50 µM | 11.9 µM | 7.21 µM | Activity [29]: inactive; IC50 [28]: > 700 µM; GI50 [26]: 40 µM; GI50 [27]: 21.2 µM; GI50 [18]: 37.5 µM; GI50 [25]: 12.6 µM |
| COc1ccc2c(C[C@H]3NC(=O)[C@@H]4CCCN4C3=O)c(CC=C(C)C)[nH]c2c1 | > 100% | > 100% | > 100% | > 100% | > 100% | > 100% | 11.9 µM | 35 µM | 17.7 µM | 12.2 µM | 7.76 µM | 11.3 µM | > 50 µM | 12.4 µM | > 50 µM | > 50 µM | 40 µM | 33.5 µM | 13 µM | 9.77 µM | inhibition [1]: < 2%; GI50 [26]: 25.5 µM; GI50 [27]: 21.7 µM; GI50 [18]: 16.1 µM; GI50 [25]: 27.3 µM |
| COc1ccc2c(C[C@@H]3NC(=O)[C@H](C(C)C)NC3=O)c(CC=C(C)C)[nH]c2c1 |  |  |  |  |  |  |  |  |  |  |  |  |  |  |  |  |  |  |  |  | Activity [30]: Active; Activity [31]: Active; IC50 [32]: 19 µM |
| COc1ccc2c(C[C@@H]3NC(=O)[C@H]4CCCN4C3=O)c(CC=C(C)C)[nH]c2c1 | 99.3% | 98.5% | > 100% | 99% | > 100% | > 100% | 99.4 µM | > 100 µM | > 100 µM | > 100 µM | 92 µM | 76.9 µM | > 100 µM | > 100 µM | 85.5 µM | 50 µM | > 100 µM | > 100 µM | > 100 µM | > 100 µM | inhibition [1]: < 2%; GI50 [26]: > 100 µM; GI50 [27]: > 100 µM; GI50 [15]: 16.8 µM; GI50 [18]: 40.3 µM; GI50 [25]: > 100 µM |
| COc1cc([C@@H]2c3cc4c(cc3[C@@H](O[C@@H]3O[C@@H]5CO[C@@H](C)O[C@H]5[C@H](O)[C@H]3O)[C@H]3COC(=O)[C@H]23)OCO4)cc(OC)c1O [ETOPOSIDE] |  |  |  |  |  |  |  |  |  |  |  |  |  |  |  |  |  |  |  |  | GI50 [8]: 8.7 µM; GI50 [26]: 55.6 µM; GI50 [27]: 11.1 µM |
| C=CCc1[nH]c2cc(OC)ccc2c1C[C@@H]1NC(=O)[C@@H]2CCCN2C1=O |  |  |  |  |  |  |  |  |  |  |  |  |  |  |  |  |  |  |  |  | Activity [30]: Active; Activity [31]: Active; IC50 [32]: 60 µM |
| CC(C)=CCc1[nH]c2cc(N=[N+]=[N-])ccc2c1C[C@@H]1NC(=O)[C@@H]2CCCN2C1=O |  |  |  |  |  |  |  |  |  |  |  |  |  |  |  |  |  |  |  |  | Activity [30]: Active; Activity [31]: Active; IC50 [32]: 60 µM |
